Assay results from ChEMBL document CHEMBL6127097, “Structure-Guided Discovery of cis-Hexahydro-pyrido-oxazinones as Reversible, Drug-like Monoacylglycerol Lipase Inhibitors” (J Med Chem, 2024).

Assays:
Monoglyceride lipase = molecular target: T1, Monoglyceride lipase (Rattus norvegicus, UniProt Q8R431); experiment: Binding affinity to rat MAGL assessed as equilibrium dissociation constant by SPR analysis
T1 sequence (Q8R431 whole entry): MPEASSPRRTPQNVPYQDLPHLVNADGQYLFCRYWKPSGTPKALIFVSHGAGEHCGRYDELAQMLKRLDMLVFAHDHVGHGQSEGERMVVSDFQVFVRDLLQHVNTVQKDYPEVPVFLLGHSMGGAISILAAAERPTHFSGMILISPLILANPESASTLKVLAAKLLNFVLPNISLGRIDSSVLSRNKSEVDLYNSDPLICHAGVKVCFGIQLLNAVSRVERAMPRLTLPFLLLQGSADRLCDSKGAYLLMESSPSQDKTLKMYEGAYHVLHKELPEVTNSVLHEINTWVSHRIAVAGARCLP
In short: (§1)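 Human or rat MAGL was immobilized by amine coupling without ethanolamine quenching. Runs were done at 18 °C in 10 mM HEPES, 150 mM NaCl, 0.05% P20, 50 µM EDTA, pH 7.4, with 1% DMSO. Single-cycle kinetics used five concentrations, top 1 µM in 2-fold steps, at 30 µL/min, giving kon, koff and Kd.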

[1] = Cmax in Wistar rat at 5 mg/kg, po measured upto 24 hrs by LC-MS/MS analysis; format: ADME, organism-based; details: in vivo
In short: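 Male Wistar rats (N = 3 per group) received a single dose. The i.v. dose was 1 mg/kg in NMP/0.9% NaCl 30:70. The p.o. dose was 5 mg/kg in NMP/HPMC/diisooctyl sulfosuccinate 10:90. Blood was taken into K2EDTA from 0.083 (i.v.) or 0.25 h to 24 h. Plasma was assayed by LC-MS/MS and analysed non-compartmentally.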

[2] = Cmax in Wistar rat at 10 mg/kg, ip measured upto 24 hrs by LC-MS/MS analysis; format: ADME, organism-based; details: in vivo
[3] = Ratio of drug concentration in Wistar rat brain to plasma at 10 mg/kg, ip measured upto 7 hrs by LC-MS/MS analysis; format: ADME, organism-based
In short: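 Male Wistar rats, single dose. i.v. in NMP/0.9% NaCl 30:70; p.o. and i.p. in NMP/HPMC/diisooctyl sulfosuccinate 10:90; 3 per i.v./p.o. group, 6 i.p. K2EDTA plasma sampled 0.083–7 h, plus 24 h for i.v./p.o.; brain and CSF at 1, 2, 7 h (i.p. only). LC-MS/MS, noncompartmental analysis.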

[4] = molecular target: T2, Monoglyceride lipase (Homo sapiens) (UniProt Q99685); experiment: Binding affinity to human MAGL assessed as association rate constant by SPR analysis; in short: as §1
T2 sequence (whole entry): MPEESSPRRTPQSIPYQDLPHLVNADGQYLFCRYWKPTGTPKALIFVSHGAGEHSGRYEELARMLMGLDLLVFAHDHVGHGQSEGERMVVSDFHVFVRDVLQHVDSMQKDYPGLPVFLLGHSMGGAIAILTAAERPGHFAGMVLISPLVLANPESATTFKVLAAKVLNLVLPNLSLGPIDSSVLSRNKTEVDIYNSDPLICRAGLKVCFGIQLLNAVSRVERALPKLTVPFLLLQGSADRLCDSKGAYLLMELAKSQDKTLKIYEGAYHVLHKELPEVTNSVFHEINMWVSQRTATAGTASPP

[5] = molecular target: T3, Monoglyceride lipase (Rattus norvegicus) (UniProt Q8R431); experiment: Binding affinity to rat MAGL assessed as dissociation rate constant by SPR analysis; in short: as §1
T3 sequence (whole entry): T1 sequence (Q8R431 whole entry)

[6] = molecular target: T4, Monoglyceride lipase (Mus musculus) (UniProt O35678); experiment: In vivo receptor occupancy at MAGL receptor in mouse at 30 mg/kg, ip measured after 24 hrs; format: functional, organism-based
T4 sequence (whole entry): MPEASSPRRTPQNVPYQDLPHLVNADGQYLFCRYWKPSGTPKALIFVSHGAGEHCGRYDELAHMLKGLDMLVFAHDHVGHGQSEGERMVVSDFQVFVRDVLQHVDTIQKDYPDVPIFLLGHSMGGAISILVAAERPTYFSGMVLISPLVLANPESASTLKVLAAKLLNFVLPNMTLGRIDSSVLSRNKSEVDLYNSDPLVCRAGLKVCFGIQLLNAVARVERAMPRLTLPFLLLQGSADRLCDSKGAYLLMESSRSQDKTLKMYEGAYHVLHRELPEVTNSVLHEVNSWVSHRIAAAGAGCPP
In short: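 Mice dosed 30 mg/kg i.p. in NaCl/DMSO/TW80 (80/10/10). Brain proteome was prepared at set time points over 24 h and MAGL occupancy read by activity-based protein profiling.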

Kd (Monoglyceride lipase) [µM]	Cmax [1] [ng/mL]	Cmax [2] [ng/mL]	Kp at 7 h [3]	K [4]	K [5]	Activity [6] [%]	Structure (SMILES)
0.064	1290	12200	1.1				O=C1CO[C@H]2CCN(C(=O)N3CCC(Cc4ccc(C(F)(F)F)cc4)CC3)C[C@H]2N1 [listing 1 of 2 here]
				2.5 10^5/M/s	16.8 10^-3/s	5	O=C1CO[C@H]2CCN(C(=O)N3CCC(Cc4ccc(C(F)(F)F)cc4)CC3)C[C@H]2N1 [listing 2 of 2 here]
